According to publication PMC2606940 (The Journal of General Physiology, 2009):
Numbering of substitutions follows the chain as printed.

What was measured:
[1] = target: T1, CLC-0 E166Q mutant (Torpedo marmorata, UniProt P21564, C212S/E166Q); assay: Single-channel recordings, channels expressed in Xenopus oocytes; assay type: cell-based; conditions: 0.1 mM CPA; −100 mV
T1 sequence (P21564 1-805 E166Q/C212S): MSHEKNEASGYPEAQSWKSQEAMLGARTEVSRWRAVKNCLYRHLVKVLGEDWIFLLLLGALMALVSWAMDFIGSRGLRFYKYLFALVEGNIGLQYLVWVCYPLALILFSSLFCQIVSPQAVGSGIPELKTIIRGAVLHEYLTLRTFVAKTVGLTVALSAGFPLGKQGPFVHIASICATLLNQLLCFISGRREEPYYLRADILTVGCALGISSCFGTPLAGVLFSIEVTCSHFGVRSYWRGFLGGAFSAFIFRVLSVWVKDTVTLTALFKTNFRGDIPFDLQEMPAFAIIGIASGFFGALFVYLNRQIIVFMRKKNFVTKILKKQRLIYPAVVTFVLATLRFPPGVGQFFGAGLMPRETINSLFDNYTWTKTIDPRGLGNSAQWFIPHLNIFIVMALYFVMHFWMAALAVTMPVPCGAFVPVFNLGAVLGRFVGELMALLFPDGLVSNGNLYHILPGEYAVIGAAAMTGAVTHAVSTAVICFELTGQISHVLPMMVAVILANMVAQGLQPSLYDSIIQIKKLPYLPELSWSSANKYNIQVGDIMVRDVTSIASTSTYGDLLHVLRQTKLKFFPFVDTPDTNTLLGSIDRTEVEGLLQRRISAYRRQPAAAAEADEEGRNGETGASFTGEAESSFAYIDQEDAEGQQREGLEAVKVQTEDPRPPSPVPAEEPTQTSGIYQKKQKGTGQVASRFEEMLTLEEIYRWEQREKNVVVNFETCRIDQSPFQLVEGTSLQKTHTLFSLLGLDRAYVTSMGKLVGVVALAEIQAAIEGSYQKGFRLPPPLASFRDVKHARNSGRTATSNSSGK
Outline: (§1)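 Single channels were expressed in Xenopus oocytes from cRNA made from a pBluescript construct. Currents were recorded at −100 mV with cytoplasmic CPA at 100 μM, filtered at 200 Hz (four-pole Bessel) and digitized at 1 kHz. Average dwell time of nonconducting events was analysed from the single-channel traces.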

[2] = target: T2, CLC-0 E166A mutant (Torpedo marmorata, UniProt P21564, C212S/E166A); assay: as above; assay type: cell-based; conditions: 0.1 mM CPA cytoplasmic side; −100 mV
T2 sequence (P21564 1-805 E166A/C212S): T1 sequence (P21564 1-805 E166Q/C212S) with Q166A
Outline: as §1

## O=C(O)COc1ccc(Cl)cc1 [CPA, p-chlorophenoxy acetate]
[1]
  long blocked state in single-channel trace: absent
[2]
  averaged time of nonconducting (blocked) events: ~55 ms
